Results on 20 compounds are retold here after ChEMBL document CHEMBL1687879, “Synthesis, glucose uptake activity and structure-activity relationships of some novel glitazones incorporated with glycine, aromatic and alicyclic amine moieties via two carbon acyl linker” (2011).

Format in all cases: functional, Diaphragm
The nature of assay [1]: Antidiabetic activity in rat hemidiaphragm assessed as glucose uptake at 2 mg after 45 mins in absence of insulin. Summed up: (§1)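 Isolated rat hemi-diaphragm in Tyrode, test agent at 1 mg or 2 mg with or without insulin; 45 min incubation at 21 °C, shaking at 60 cycles/min. Medium glucose measured by GOD/POD enzymatic method; uptake expressed as mg/dl/45 min. Run in triplicate, mean ± SEM; groups compared by one-way ANOVA with Dunnett's post-test.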

A short description of assay [2]: Antidiabetic activity in rat hemidiaphragm assessed as glucose uptake at 2 mg after 45 mins in presence of insulin. The essentials:
as §1

Assay [3] is described as follows: Antidiabetic activity in rat hemidiaphragm assessed as glucose uptake at 1 mg after 45 mins in presence of insulin. Summed up: as §1
A short description of assay [4]: Antidiabetic activity in rat hemidiaphragm assessed as glucose uptake at 1 mg after 45 mins in absence of insulin. The essentials: as §1

The structures appear in SMILES notation.

With `O=C(CN1C(=O)S/C(=C\c2ccc(Cl)cc2)C1=O)Nc1ccccc1`, the Activity worked out at 16.9 mg/dL in assay [1], 36.66 mg/dL in assay [2], 36.03 mg/dL in assay [3] and 16.83 mg/dL in assay [4].
For `O=C(CN1C(=O)S/C(=C\c2ccccc2Cl)C1=O)Nc1ccccc1`, the Activity in assay [1] came to 14.03 mg/dL; in assay [2] it was 27.16 mg/dL; in assay [3], 26.03 mg/dL; in assay [4], 13.81 mg/dL.
The matching figures for `O=C(CN1C(=O)S/C(=C\c2cccc(Cl)c2)C1=O)Nc1ccccc1`: 17.63 mg/dL, 40.5 mg/dL, 39 mg/dL and 17.83 mg/dL.
For `CCOC(=O)CNC(=O)CN1C(=O)S/C(=C\c2ccc(OC)cc2)C1=O`, the Activity in assay [1] amounted to 18.79 mg/dL; in assay [2], 43.07 mg/dL; in assay [3], 41.5 mg/dL; in assay [4], 18.28 mg/dL.
On the same counts, the results for `O=C(COc1ccc(/C=C2\SC(=O)NC2=O)cc1)Nc1ccccc1` are 18.5 mg/dL, 42.69 mg/dL, 41.16 mg/dL and 18.46 mg/dL.
For the compound `O=C(COc1ccc(/C=C2\SC(=S)NC2=O)cc1)Nc1ccccc1`, the Activity in assay [1] was 16.33 mg/dL; in assay [2], 35.33 mg/dL; in assay [3], 34.66 mg/dL; in assay [4] it was 16.16 mg/dL.
Consider `CCc1cccc(CC)c1NC(=O)COc1ccc(/C=C2\SC(=S)NC2=O)cc1`, for which the Activity was determined as 15.66 mg/dL in assay [1], 28.5 mg/dL in assay [2], 28.83 mg/dL in assay [3] and 14.5 mg/dL in assay [4].
The matching figures for `CCc1cccc(CC)c1NC(=O)COc1ccc(/C=C2\SC(=O)NC2=O)cc1`: 15 mg/dL, 29.8 mg/dL, 29 mg/dL and 15.82 mg/dL.
Regarding `COc1ccc(NC(=O)COc2ccc(/C=C3\SC(=O)NC3=O)cc2)cc1`, the Activity in assay [1] is 16.83 mg/dL; in assay [2], 35.66 mg/dL; in assay [3], 34.16 mg/dL; in assay [4] it was 16.66 mg/dL.
For the compound `COc1ccc(NC(=O)COc2ccc(/C=C3\SC(=S)NC3=O)cc2)cc1`, the Activity in assay [1] is 17.01 mg/dL; in assay [2] it was 37.09 mg/dL; in assay [3] it was 35 mg/dL; in assay [4], 16.91 mg/dL.
Consider `Cc1ccc(NC(=O)COc2ccc(/C=C3\SC(=O)NC3=O)cc2)cc1`, for which the Activity came to 16.16 mg/dL in assay [1], 33.5 mg/dL in assay [2], 33.83 mg/dL in assay [3] and 16 mg/dL in assay [4].
On to `Cc1ccc(NC(=O)COc2ccc(/C=C3\SC(=S)NC3=O)cc2)cc1`, for which the Activity turned out to be 16.56 mg/dL in assay [1], 34.16 mg/dL in assay [2], 33.79 mg/dL in assay [3] and 15.33 mg/dL in assay [4].
The matching figures for `COc1ccc(/C=C2\SC(=O)N(CC(=O)Nc3ccccc3)C2=O)cc1`: 19.66 mg/dL, 43.9 mg/dL, 42.16 mg/dL and 18.71 mg/dL.
On the same counts, the results for `O=C(CN1C(=O)S/C(=C\c2ccc(Cl)cc2Cl)C1=O)Nc1ccccc1` are 18.5 mg/dL, 42.44 mg/dL, 41.93 mg/dL and 18.33 mg/dL.
Regarding `O=C(CN1C(=O)S/C(=C\c2ccccc2O)C1=O)Nc1ccccc1`, the Activity in assay [1] was 18.33 mg/dL; in assay [2], 42.26 mg/dL; in assay [3], 41.85 mg/dL; in assay [4], 18 mg/dL.
In the case of `O=C(CN1C(=O)S/C(=C\C=C\c2ccccc2)C1=O)Nc1ccccc1`, the Activity in assay [1] was 16.16 mg/dL; in assay [2], 36.66 mg/dL; in assay [3] it was 36.16 mg/dL; in assay [4] it was 15 mg/dL.
The matching figures for `O=C(CN1C(=O)S/C(=C\c2ccccc2)C1=O)Nc1ccccc1`: 18 mg/dL, 39 mg/dL, 38.3 mg/dL and 17.72 mg/dL.
The matching figures for `O=C(CN1C(=O)S/C(=C\c2ccco2)C1=O)Nc1ccccc1`: 15.86 mg/dL, 32.29 mg/dL, 32.16 mg/dL and 15.66 mg/dL.
The matching figures for `COc1cc(/C=C2\SC(=O)N(CC(=O)Nc3ccccc3)C2=O)ccc1O`: 16.96 mg/dL, 30.83 mg/dL, 28.5 mg/dL and 15.5 mg/dL.
On to `CN(CCOc1ccc(CC2SC(=O)NC2=O)cc1)c1ccccn1` (stereo not given) [ROSIGLITAZONE], for which the Activity came out at 20.36 mg/dL in assay [1], 50.33 mg/dL in assay [2], 48.34 mg/dL in assay [3] and 19 mg/dL in assay [4].
